Tests used:
[1] = Vasorelaxant activity in bovine coronary artery assessed as reduction of U46619-induced contraction at 10 uM; format: functional, Bos taurus; set-up: scale not given: the % may be the effect or the level left
Method in brief: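 Precontracted bovine coronary artery rings were exposed to test agent at 10 μM. Relaxation is expressed as a percentage relative to a 14,15-EET control run in the same preparation. Bioassay determinations n = 3−5.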

[2] = Vasorelaxant activity in bovine coronary artery assessed as reduction of U46619-induced contraction; format: functional, tissue-based, Bos taurus
Method in brief: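 Bovine coronary artery rings, precontracted, exposed to compound to obtain a concentration–response for relaxation. The value is the EC50 for vasorelaxation. Bioassay determinations n = 3−5.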

[3] = target: T1, Bifunctional epoxide hydrolase 2 (Homo sapiens, UniProt P34913); test: Inhibition of recombinant human sEH using CMNPC substrate by fluoresecent-based assay
T1 sequence (P34913 whole entry): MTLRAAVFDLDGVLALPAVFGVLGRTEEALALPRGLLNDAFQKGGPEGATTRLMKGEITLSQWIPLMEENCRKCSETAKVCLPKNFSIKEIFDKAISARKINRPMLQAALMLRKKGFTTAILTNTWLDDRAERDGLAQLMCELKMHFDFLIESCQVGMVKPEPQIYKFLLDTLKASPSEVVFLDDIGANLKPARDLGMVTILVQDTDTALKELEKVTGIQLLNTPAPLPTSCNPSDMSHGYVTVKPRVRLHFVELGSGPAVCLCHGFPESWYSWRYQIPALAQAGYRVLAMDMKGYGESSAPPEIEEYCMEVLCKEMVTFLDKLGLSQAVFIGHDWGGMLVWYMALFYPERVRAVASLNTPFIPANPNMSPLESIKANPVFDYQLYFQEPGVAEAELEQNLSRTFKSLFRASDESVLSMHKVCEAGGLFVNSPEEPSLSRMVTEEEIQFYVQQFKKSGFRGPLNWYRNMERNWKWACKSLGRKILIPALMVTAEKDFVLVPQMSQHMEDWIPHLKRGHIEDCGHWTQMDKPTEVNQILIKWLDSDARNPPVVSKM

| SMILES | Activity [1] | EC50 [2] | IC50 [3] |
| --- | --- | --- | --- |
| CCCCCC1OC1C/C=C\C/C=C\C/C=C\CCCC(=O)O (stereo not drawn) | 85% | 2.2 µM | – |
| CCCCCCC(=O)N(CCCC/C=C\CCCCCCC(=O)OCCOCCOCCO)C(C)C | 86% | 2.9 µM | > 0.5 µM |
| CCCCCNC(=O)NCCCC/C=C\CCCCCCC(=O)OCCOCCOCCO | 72% | 5.1 µM | – |
| CCCCNC(=O)C(=O)NCCCC/C=C\CCCCCCC(=O)OCCOCCOCCO | 104% | 1.5 µM | > 0.5 µM |
| CCCCCCC(=O)N(CCCC/C=C\CCCCCCC(=O)NCC(=O)O)C(C)C | 95% | 1.9 µM | > 0.5 µM |
| CCCCCN(C)C(=O)N(C)CCCC/C=C\CCCCCCC(=O)NCC(=O)O | 92% | 2.75 µM | > 0.5 µM |
| CCCCCNC(=O)NCCCC/C=C\CCCCCCC(=O)N[C@@H](CC(=O)[O-])C(=O)[O-].[Na+].[Na+] | 91% | 1.6 µM | – |
| CCCCCNC(=O)NCCCC/C=C\CCCCCCC(=O)NS(=O)(=O)c1ccccc1 | 73% | 6 µM | – |
| CCCCCNC(=O)NCCCC/C=C\CCCCCCC(=O)NS(C)(=O)=O | 61% | 6.7 µM | – |
| CCCCCNC(=O)NCCCC/C=C\CCCCCNS(=O)(=O)c1ccccc1 | – | 3.4 µM | – |
| CCCCCNC(=O)NCCCC/C=C\CCCCCCP(=O)([O-])[O-].[Na+].[Na+] | 71% | > 10 µM | – |
| CCCCCNC(=O)NCCCC/C=C\CCCCCCS(=O)(=O)[O-].[Na+] | 63% | 7.6 µM | – |
| CCCCCNC(=O)NCCCC/C=C\CCCCCSc1ccccc1O | – | > 10 µM | – |
| CCCCCNC(=O)NCCCC/C=C\CCCCCS(=O)(=O)c1ccccc1O | – | 5 µM | – |
| CCCCCNC(=O)NCCCC/C=C\CCCCCSc1nnn[nH]1 | – | 3.7 µM | – |
| CCCCCNC(=O)NCCCC/C=C\CCCCCSc1ncn[nH]1 | – | 9.8 µM | – |
| CCCCCNC(=O)NCCCC/C=C\CCCCC[S+]([O-])c1ncn[nH]1 (stereo not drawn) | – | 3.5 µM | – |

| SMILES | Activity [1] | EC50 [2] | IC50 [3] |
| --- | --- | --- | --- |
| CCCCCNC(=O)NCCCC/C=C\CCCCCS(=O)(=O)c1ncn[nH]1 | – | 3.1 µM | – |
| CCCCCCC(=O)N(CCCC/C=C\CCCCCCc1nnn[nH]1)C(C)C | 74% | 1 µM | > 0.5 µM |
| CCCCCNC(=O)NCCCC/C=C\CCCCCCc1nnn[nH]1 | 119% | 0.18 µM | – |
| CCCCCNC(=O)NCCCC/C=C\CCCCCCCc1nnn[nH]1 | 110% | 1.1 µM | – |
| CCCCNC(=O)C(=O)NCCCC/C=C\CCCCCCc1nnn[nH]1 | 96% | 1.7 µM | > 0.5 µM |
| CCCCCNC(=O)NCCCC/C=C\CCCCCCc1noc(=O)[nH]1 | 89% | 1.1 µM | – |
| CCCCCNC(=O)NCCCC/C=C\CCCCCCC1=NOS(=O)N1 (stereo not drawn) | 109% | 0.34 µM | – |
| CCCCCCC(=O)N(CCCC/C=C\CCCCCCC1=NOS(=O)N1)C(C)C (stereo not drawn) | 109% | 0.32 µM | > 0.5 µM |
| CCCCNC(=O)C(=O)NCCCC/C=C\CCCCCCc1noc(=S)[nH]1 | 116% | 0.36 µM | > 0.5 µM |
| CCCCCNC(=O)NCCCC/C=C\CCCCCCc1noc(=S)[nH]1 | 93% | 3.3 µM | – |
| CCCCCNC(=O)NCCCC/C=C\CCCCCCc1nsc(=O)[nH]1 | 54% | 2.4 µM | – |
| CCCCCNC(=O)NCCCC/C=C\CCCCCC1SC(=O)NC1=O (stereo not drawn) | – | > 10 µM | – |
| CCCCCNC(=O)NCCCC/C=C\CCOc1cccc2sc(NC(C)=O)nc12 | – | 3.3 µM | – |
| CCCCCCC(=O)N(CCCCCOc1cccc2sc(NC(C)=O)nc12)C(C)C | 96% | – | > 0.5 µM |
| CCCCCNC(=O)NCCCCCOc1cccc2sc(NC(C)=O)nc12 | 73% | 0.9 µM | > 0.5 µM |
| CCCCNC(=O)C(=O)NCCCCCOc1cccc2sc(NC(C)=O)nc12 | 96% | 2.4 µM | > 0.5 µM |
| CCCCCNC(=O)NCCCC/C=C\CCCCOCC(=O)O | 49% | – | – |

— ChEMBL document CHEMBL3352195, “14,15-Epoxyeicosa-5,8,11-trienoic Acid (14,15-EET) surrogates: carboxylate modifications” (J Med Chem, 2014)
